Compound activity deposited in PubChem by several laboratories.
Rows were chosen to be rich in hits. Some 4.1% of all compounds tested hit in one or more screens of this group.
KCNK3 block – human KCNK3 channel inhibition, primary screen. O14649. CHO-KCNK3 thallium flux, FluxOR fluorescence; active compounds read low. B-score at 10 µM. actives 0.84% (n = 340,000);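 active = B-score under library mean minus 4 SD, starting fluorescence ratio at most library mean plus 5 SD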;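 note: more negative B-score means stronger inhibition of thallium flux through KCNK3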
KCNK9 block – blocks the human KCNK9 two-pore domain potassium channel; Q9NPC2; HEK293 KCNK9, FluxOR thallium flux fluorescence; active compounds read low; B-score at 10 µM; actives 1.2% (n = 310,000); AID 488922;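 active = ratio B-score over 3 SD below the library mean, with starting fluorescence within 5 SD of its mean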;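 note: negative B-score means less thallium flux so channel inhibition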
KCNQ1 block – human KCNQ1 channel inhibition. B-score at 10 µM. actives 1.3% (n = 310,000). P51787. CHO-K1 KCNQ1, FluxOR thallium flux fluorescence; active compounds read high;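 active = compounds whose thallium flux B-score, printed positive for inhibition, exceeds three library SD while starting fluorescence stays within three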;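 note: channel opened by potassium depolarization with thallium stimulus after 20 min compound exposure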
Target sequence (P51787 whole entry, looked up): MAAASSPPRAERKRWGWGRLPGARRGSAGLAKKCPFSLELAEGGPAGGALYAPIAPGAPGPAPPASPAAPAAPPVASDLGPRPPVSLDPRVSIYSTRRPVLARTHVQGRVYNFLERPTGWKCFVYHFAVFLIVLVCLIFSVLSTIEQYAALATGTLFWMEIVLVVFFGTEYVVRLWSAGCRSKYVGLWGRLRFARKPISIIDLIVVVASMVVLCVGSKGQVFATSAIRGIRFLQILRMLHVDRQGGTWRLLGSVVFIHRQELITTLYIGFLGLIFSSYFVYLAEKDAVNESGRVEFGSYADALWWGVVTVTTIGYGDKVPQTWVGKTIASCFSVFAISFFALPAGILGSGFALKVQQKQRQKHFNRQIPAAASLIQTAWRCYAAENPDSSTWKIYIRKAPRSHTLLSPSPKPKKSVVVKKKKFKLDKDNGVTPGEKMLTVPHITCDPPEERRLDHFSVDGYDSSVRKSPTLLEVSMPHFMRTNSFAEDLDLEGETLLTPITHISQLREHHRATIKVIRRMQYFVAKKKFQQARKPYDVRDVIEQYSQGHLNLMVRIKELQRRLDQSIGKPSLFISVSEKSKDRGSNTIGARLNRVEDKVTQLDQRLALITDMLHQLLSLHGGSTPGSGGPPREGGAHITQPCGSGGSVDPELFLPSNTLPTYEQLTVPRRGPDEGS
KCNQ1 act – potentiates or activates the human KCNQ1 potassium channel; AID 2648; CHO-K1 KCNQ1, thallium flux FluxOR fluorescence; active compounds read high; B-score at 10 µM; actives 0.35% (n = 310,000); P51787;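 active = fluorescence ratio B-score, a plate-corrected score, at least three library SD, with initial intensity B-score within 5 SD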
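Medium – assay buffer, equal DMSO in all wells · Material – CHO-K1 cell line with stable KCNQ1 potassium channel expression · Signal – kinetic FluxOR thallium fluorescence, 10-s 1-Hz baseline, 110-s post-stimulus read · Compound – single concentration per compound, DMSO matched to controls · Schedule – 37 °C overnight plating, 90-min dark dye load, 20-min compound pretreatment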
Cl transport mod – modulates chloride dependent transport by human KCC2 | KCC2 cells, thallium flux FluoZin-2 fluorescence | AID 1456 | actives 2.2% (n = 190,000) | Q9H2X9 | B-score of Tl+ flux slope (higher = more flux/activation; lower = inhibition) at 10 µM;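 active = thallium flux slope and its plate-corrected score both differing from the plate sample mean at a set confidence after two filtering rounds, in either direction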;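 note: slope of fluorescence scaled to starting intensity during 10 to 20 s after thallium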
hERG rescue – shields human hERG channel from block by proarrhythmic agents | Q12809 | CHO-hERG, FluxOR thallium flux, dofetilide IC70 present | activation (rescue from dofetilide block), less the hit threshold, % at 10 µM | actives 0.51% (n = 310,000);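 active = activation above the mean of controls blocked by dofetilide plus 5 SD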;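 note: thallium influx through hERG after potassium depolarization seen as dye fluorescence rise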
KCNQ1 inh valid – confirmation of human KCNQ1 potassium channel inhibitors | shares compounds with KCNQ1 block | KCNQ1 cell line, FluxOR thallium flux fluorescence | inhibition, % at 10 µM | actives 93% (n = 1,600) | AID 588353;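 active = primary screen active, with duplicate mean exceeding buffer control mean plus 3 SD of buffer wells, cut at about 28% in these data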
CHO KCNQ1 ctr – counter-screen for KCNQ1 inhibitors: effect in parental CHO cells; AID 588366; actives 21% (n = 1,600); parental CHO-K1, FluxOR thallium flux fluorescence ratio; active compounds read low; zero means no signal rise above baseline; shares compounds with KCNQ1 block; fluorescence ratio (Tl flux) at 10 µM;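 active = mean of duplicate thallium-flux fluorescence ratios in parental host cells more than 5 SD below the buffer control mean, cut at about 0.38 in these data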;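 note: ratio is peak minus minimum fluorescence divided by baseline fluorescence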
KCNQ1 APC inh – confirmation of human KCNQ1 potassium channel inhibitors by electrophysiology | shares compounds with KCNQ1 block | KCNQ1-CHO cells, automated patch clamp current | calls only at 10 µM | actives 20% (n = 490) | AID 624120;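 active = KCNQ1 current drop exceeding 3 SD of negative control wells, seen in both duplicate runs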;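 note: steady state current during a 2 s step from -80 to +40 mV; negative values mean current inhibition and positive values mean potentiation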
KCNQ2 spec – rat KCNQ2 inhibition in KCNQ1 inhibitor specificity screen; AID 651746; inhibition, % at 10 µM; KCNQ2 cells, FluxOR thallium flux fluorescence; actives 71% (n = 1,600); shares compounds with KCNQ1 block;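 active = mean percent inhibition of the KCNQ2 thallium signal more than 5 SD above the buffer-only control wells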;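 note: KCNQ2 expressed in CHO cells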
KCNQ1-KCNE1 inh – selectivity of KCNQ1 inhibitors: inhibition of human KCNQ1/KCNE1 channel; shares compounds with KCNQ1 block; KCNQ1/KCNE1 cells, FluxOR thallium flux fluorescence; inhibition, % at 10 µM; actives 77% (n = 1,600);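 active = mean percent inhibition of duplicate wells above the buffer-only control mean plus 3 SD of those controls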
KCNK9 block conf – human KCNK9 inhibitor confirmation; shares compounds with KCNK9 block; inhibition, % at 10 µM; HEK293 KCNK9 cells, FluxOR thallium flux fluorescence; actives 43% (n = 4,900);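 active = thallium signal inhibited by more than 5 SD of the compound-free buffer control wells, on both duplicate plates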
Kir2-1 spec – mouse Kir2.1 off-target activity of KCNK9 modulators | shares compounds with KCNK9 block | Kir2.1 cells, FluxOR thallium flux fluorescence | inhibition, % at 10 µM | actives 4% (n = 4,900) | AID 492993;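 active = thallium signal drop more than 5 SD beyond the mean of the no-compound control wells, seen in both duplicate plates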;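 note: signal is fluorescence rise after thallium addition divided by baseline fluorescence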
KCNK9 uninduced – second check of KCNK9 modulator effects in non-induced HEK293 cells; shares compounds with KCNK9 block; FluxOR thallium flux; inhibition, % at 10 µM; actives 40% (n = 4,900);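 active = thallium signal drop beyond 5 SD of the untreated control mean, on both duplicate plates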
KCNK3 inh conf – human KCNK3 channel inhibition, confirmation assay; actives 99% (n = 2,400); CHO-KCNK3 thallium flux, FluxOR fluorescence; 0% buffer, 100% carvedilol maximal block; ratio percent of control, % at 10 µM; AID 651638; shares compounds with KCNK3 block;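 active = ratio percent of control, averaged over triplicates, above buffer control mean plus 5 SD, cut at about 64% in these data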;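 note: ratio is the fluorescence rise from min to max over baseline after thallium stimulus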
KCNK3 uninduced – activity in cells without induced KCNK3 expression; non-induced KCNK3 parental cells, FluxOR thallium flux; active compounds read low; AID 651747; actives 40% (n = 2,400); shares compounds with KCNK3 block; thallium flux ratio (lower = more inhibition) at 10 µM;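 active = thallium flux ratio, averaged over three wells, more than 5 SD below the buffer control mean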;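 note: host cells are CHO cells without KCNK3 induction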
Large screens that a line does not name were inactive (follow-up assays come after a bar, where shown).

CCN(CC)S(=O)(=O)c1ccc(N2CCCC2)c(NC(=O)C2CSC3(C)CCC(=O)N23)c1 (configuration not stated)	none (no result: Cl transport mod)
C/C(CC(=O)N1CCN(C=O)CC1)=N\NC(=O)c1cc2ccccc2cc1O	none
O=C(Nc1ccncc1)c1ccc(Cl)c(S(=O)(=O)N2CCc3ccccc32)c1	KCNK3 block -10.4, KCNQ1 block 10 (no result: Cl transport mod) | KCNQ1 inh valid 134.5 | CHO KCNQ1 ctr 0.294 | KCNQ2 spec 94.0% | KCNQ1-KCNE1 inh 134.0% | KCNK3 inh conf 136.0 | KCNK3 uninduced 0.158
COc1cccc(C(=O)C2CCCN(Cc3cccc(-n4nc(C)cc4C)c3)C2)c1 (configuration not stated)	none | KCNK9 block conf inactive | Kir2-1 spec inactive | KCNK9 uninduced inactive
O=C(NCc1cccc(Cl)c1)c1cc(COc2ccc3ncccc3c2)on1	KCNK3 block -13.2, KCNQ1 block 13 (no result: Cl transport mod) | KCNQ1 inh valid 93.0 | CHO KCNQ1 ctr 0.333 | KCNQ2 spec 99.7% | KCNQ1-KCNE1 inh active | KCNK3 inh conf 126.0 | KCNK3 uninduced inactive
Fc1ccc(C2c3cccn3CCN2C(=S)Nc2cccc(F)c2)cc1 (configuration not stated)	KCNK3 block -10.2, KCNK9 block -7.53, KCNQ1 block 9 | KCNQ1 inh valid 118.5 | CHO KCNQ1 ctr inactive | KCNQ1 APC inh active | KCNQ2 spec 116.0% | KCNQ1-KCNE1 inh 182.5% | KCNK3 inh conf 134.7 | KCNK3 uninduced 0.151
CCOc1cc(N2CCOCC2)c(OCC)cc1NC(=O)CN1CCSC1=O	none (no result: KCNK9 block, KCNQ1 block, KCNQ1 act, Cl transport mod, hERG rescue)
N#Cc1ccc(OCC(=O)OCC(=O)c2ccc[nH]2)cc1	none (no result: KCNK9 block, KCNQ1 block, KCNQ1 act, Cl transport mod, hERG rescue)
O=C(N/N=C/c1c(O)ccc2ccccc12)c1cccc(C(F)(F)F)c1	KCNK3 block -11.3, KCNK9 block -9.29 | KCNK9 block conf 61.0% | Kir2-1 spec 46.0% | KCNK9 uninduced 61.0% | KCNK3 inh conf 159.0 | KCNK3 uninduced 0.0907
CC(C)Oc1cccc(C(=O)C2CCCN(C(=O)c3noc4c3CCCC4)C2)c1 (configuration not stated)	none | KCNK9 block conf inactive | Kir2-1 spec inactive | KCNK9 uninduced inactive
CC(C)(C)n1nnnc1C(c1ccc(Cl)cc1)N1CCCc2ccccc21 (configuration not stated)	KCNK9 block -11.2, KCNQ1 block 6 | KCNQ1 inh valid 82.5 | CHO KCNQ1 ctr inactive | KCNQ2 spec 87.7% | KCNQ1-KCNE1 inh 85.0% | KCNK9 block conf 55.5% | Kir2-1 spec inactive | KCNK9 uninduced 42.0% | KCNK3 inh conf 130.7 | KCNK3 uninduced 0.133
c1ccc(-c2cc(-c3nc4ccccc4[nH]3)c3ccccc3n2)cc1	KCNK3 block -10.1, KCNK9 block -7.57, KCNQ1 block 8 | KCNQ1 inh valid 149.0 | CHO KCNQ1 ctr 0.249 | KCNQ2 spec 122.3% | KCNQ1-KCNE1 inh active | KCNK3 inh conf 143.3 | KCNK3 uninduced 0.135
Cc1cc(N2CCN(c3nc(-c4ccccc4)cs3)CC2)c2ccccc2n1	KCNK3 block -13.9, KCNQ1 block 7 | KCNQ1 inh valid 129.5 | CHO KCNQ1 ctr inactive | KCNQ1 APC inh inactive | KCNQ2 spec 106.7% | KCNQ1-KCNE1 inh 195.0% | KCNK3 inh conf 136.0 | KCNK3 uninduced 0.131
Cc1ccc(NC(=O)c2cc(-c3cccs3)nc3ccccc23)nc1	KCNK3 block -10.7, KCNQ1 block 6 | KCNQ1 inh valid 87.5 | CHO KCNQ1 ctr 0.372 | KCNQ2 spec 121.3% | KCNQ1-KCNE1 inh 196.5% | KCNK3 inh conf 110.7 | KCNK3 uninduced 0.142
NS(=O)(=O)c1ccc(NC(=S)NC2CCCCC2)cc1	none
CCCCN(CCCC)c1nc(-c2ccncc2)nc2ccccc12	KCNK3 block -9.38, KCNK9 block -9.12 | KCNK9 block conf inactive | Kir2-1 spec inactive | KCNK9 uninduced 33.5% | KCNK3 inh conf 68.0 | KCNK3 uninduced inactive
O=C(CCCOc1ccc(Cl)cc1Cl)N1CCCc2ccccc21	KCNK3 block -11.5, KCNQ1 block 8 | KCNQ1 inh valid 112.5 | CHO KCNQ1 ctr inactive | KCNQ1 APC inh inactive | KCNQ2 spec 92.0% | KCNQ1-KCNE1 inh 167.0% | KCNK9 block conf inactive | Kir2-1 spec inactive | KCNK9 uninduced 33.0% | KCNK3 inh conf 122.3 | KCNK3 uninduced 0.144
CCCN(C(=O)c1cccs1)c1c(N)n(Cc2ccccc2)c(=O)[nH]c1=O	none (no result: KCNK9 block, KCNQ1 block, KCNQ1 act, Cl transport mod, hERG rescue)
CCn1cc(C2=NC(C)(C)CO2)c2ccccc21	none (no result: Cl transport mod) | KCNK9 block conf inactive | Kir2-1 spec inactive | KCNK9 uninduced inactive
CCN(C(=O)COC(=O)c1ncc(Cl)c(Cl)c1Cl)c1c(N)n(Cc2ccccc2)c(=O)[nH]c1=O	none (no result: KCNK9 block, KCNQ1 block, KCNQ1 act, Cl transport mod, hERG rescue)
Cc1onc(-c2ccccc2Cl)c1C(=O)Nc1nnc(-c2ccc(F)cc2)s1	none
O=C1C(Cl)=C(NC2CCCCC2)C(=O)N1Cc1ccccc1	none | KCNK9 block conf inactive | Kir2-1 spec inactive | KCNK9 uninduced inactive
CSc1ncccc1C(=O)OCC(=O)NCCCc1ccccc1	none (no result: KCNK9 block, KCNQ1 block, KCNQ1 act, Cl transport mod, hERG rescue)
CCCCNC(=O)c1onc(CSc2cc(C)cc(C)c2)c1C(=O)NCCCC	none (no result: Cl transport mod) | KCNK9 block conf inactive | Kir2-1 spec inactive | KCNK9 uninduced inactive
